# Source: ChEMBL document CHEMBL1152454, “Novel plasmid-mediated 16S rRNA m1A1408 methyltransferase, NpmA, found in a clinically isolated Escherichia coli strain resistant to structurally diverse aminoglycosides” (2007)
# The source made the active and inactive calls. The rule behind the calls is not given here.
# Tests used:
# Escherichia coli [1] = assay: Antibacterial activity against Escherichia coli JM109 carrying pMCL-BE by agar dilution method; type: functional
# Method in brief: (§1)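 Minimal inhibitory concentration (MIC) by agar dilution on Mueller-Hinton agar, following the CLSI protocol. Strains were routinely grown in LB broth at 37°C with shaking.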
# Escherichia coli [2] = assay: Antibacterial activity against Escherichia coli CSH-2 by agar dilution method; type: functional; method in brief: as §1
# Escherichia coli [3] = assay: Antibacterial activity against Escherichia coli JM109 carrying pMCL210 by agar dilution method; type: functional; method in brief: as §1
# Escherichia coli [4] = assay: Antibacterial activity against Escherichia coli CSH-2 carrying Escherichia coli ARS3 pARS3 by agar dilution method; type: functional; method in brief: as §1
# Escherichia coli [5] = assay: Antibacterial activity against Escherichia coli isolate ARS3 carrying pARS3 by agar dilution method; type: functional; method in brief: as §1
# Escherichia coli [6] = assay: Antibacterial activity against Escherichia coli (DE3)pLysS carrying pCold-NpmA by microdilution susceptibility test; type: functional
# Escherichia coli [7] = assay: Antibacterial activity against Escherichia coli (DE3)pLysS carrying pCold-IV by microdilution susceptibility test; type: functional
# Nucleic Acid [8] = assay: Binding affinity to 16S rRNA G1494(N7) position in A1408-methylated Escherichia coli JM109 30S sunit at 1000 uM by footprint assay; type: nucleic-acid assay
# Method in brief: (§2)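 Aminoglycoside (1–1,000 μM final) was added, 37°C 30 min, then ice 10 min. DMS modification followed at 37°C for 10 min, then quench and rRNA extraction. G1494 protection was read by primer extension.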
# Nucleic Acid [9] = assay: Binding affinity to 16S rRNA G1494(N7) position in wild type Escherichia coli JM109 30S sunit at 100 uM by footprint assay; type: nucleic-acid assay; method in brief: as §2
# Nucleic Acid [10] = assay: Binding affinity to 16S rRNA G1494(N7) position in A1408-methylated Escherichia coli JM109 30S sunit at 100 uM by footprint assay; type: nucleic-acid assay; method in brief: as §2
# Nucleic Acid [11] = assay: Binding affinity to 16S rRNA G1494(N7) position in wild type Escherichia coli JM109 30S sunit at 1000 uM by footprint assay; type: nucleic-acid assay; method in brief: as §2
# Nucleic Acid [12] = assay: Binding affinity to 16S rRNA G1494(N7) position in A1408-methylated Escherichia coli JM109 30S sunit by footprint assay; type: nucleic-acid assay
# Method in brief: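 Aminoglycoside added (final 1 μM to 1,000 μM) for 30 min at 37°C, then 10 min on ice. DMS probing for 10 min at 37°C. The G1494 footprint was read by reverse-transcriptase primer extension.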
Molecule,MIC (Escherichia coli [1]),MIC (Escherichia coli [2]),MIC (Escherichia coli [3]),MIC (Escherichia coli [4]),MIC (Escherichia coli [5]),MIC (Escherichia coli [6]),MIC (Escherichia coli [7]),Activity (Nucleic Acid [8]),Activity (Nucleic Acid [9]),Activity (Nucleic Acid [10]),Activity (Nucleic Acid [11]),Activity (Nucleic Acid [12])
CN[C@H]1C[C@@H](N)[C@H](O)[C@@H](O[C@@H]2O[C@H](CO)[C@H](O)[C@H]3O[C@@]4(O[C@H]23)O[C@H]([C@H](N)CO)[C@H](O)[C@H](O)[C@H]4O)[C@@H]1O,32 µg/mL,16 µg/mL,32 µg/mL,16 µg/mL,128 µg/mL,–,–,–,–,–,–,–
NCC[C@H](O)C(=O)N[C@@H]1C[C@H](N)[C@@H](O[C@H]2O[C@H](CN)[C@@H](O)[C@H](O)[C@H]2O)[C@H](O)[C@H]1O[C@H]1O[C@H](CO)[C@@H](O)[C@H](N)[C@H]1O [AMIKACIN],32 µg/mL,0.13 µg/mL,0.5 µg/mL,16 µg/mL,256 µg/mL,–,–,–,–,–,–,–
CN[C@@H]1[C@@H](O[C@H]2O[C@H](CO)[C@@H](N)[C@H](O)[C@H]2O)OC2C[C@@H](N)[C@@H](O[C@H]3[C@H](O)[C@@H](O)[C@H](N)C[C@@H]3N)OC2[C@@H]1O (stereo not given in full) [APRAMYCIN],> 256 µg/mL,1 µg/mL,2 µg/mL,> 256 µg/mL,> 256 µg/mL,> 1000 µg/mL,3.9 µg/mL,–,–,–,–,–
NCC[C@H](O)C(=O)N[C@@H]1C[C@H](N)[C@@H](O[C@H]2O[C@H](CN)CC[C@H]2N)[C@H](O)[C@H]1O[C@H]1O[C@H](CO)[C@@H](O)[C@H](N)[C@H]1O [ARBEKACIN],4 µg/mL,0.13 µg/mL,0.25 µg/mL,4 µg/mL,64 µg/mL,–,–,–,–,–,–,–
NC[C@@H]1CC[C@@H](N)[C@@H](O[C@H]2[C@H](O)[C@@H](O[C@H]3O[C@H](CO)[C@@H](O)[C@H](N)[C@H]3O)[C@H](N)C[C@@H]2N)O1 [DIBEKACIN],128 µg/mL,0.13 µg/mL,0.25 µg/mL,128 µg/mL,> 256 µg/mL,–,–,–,–,–,–,–
NC[C@@H]1O[C@H](O[C@H]2[C@@H](O)[C@H](O[C@@H]3[C@@H](O)[C@H](N)C[C@H](N)[C@H]3O[C@H]3O[C@H](CN)[C@@H](O)[C@H](O)[C@H]3N)O[C@@H]2CO)[C@H](N)[C@@H](O)[C@@H]1O [FRAMYCETIN],64 µg/mL,0.13 µg/mL,0.25 µg/mL,64 µg/mL,> 256 µg/mL,–,–,inactive,Active,inactive,Active,–
CN[C@@H]1[C@@H](O)[C@@H](O[C@@H]2[C@@H](O)[C@H](O[C@H]3O[C@H](CN)[C@@H](O)[C@H](O)[C@H]3O)[C@@H](N)C[C@H]2NC(=O)[C@@H](O)CN)OC[C@]1(C)O [ISEPAMICIN],128 µg/mL,0.13 µg/mL,0.13 µg/mL,64 µg/mL,> 256 µg/mL,–,–,–,–,–,–,–
NC[C@H]1O[C@H](O[C@H]2[C@H](O)[C@@H](O[C@H]3O[C@H](CO)[C@@H](O)[C@H](N)[C@H]3O)[C@H](N)C[C@@H]2N)[C@H](O)[C@@H](O)[C@@H]1O [KANAMYCIN],> 256 µg/mL,0.25 µg/mL,0.5 µg/mL,> 256 µg/mL,> 256 µg/mL,–,–,–,–,–,–,–
NC[C@@H]1O[C@H](O[C@H]2[C@@H](O)[C@H](O[C@@H]3[C@@H](O)[C@H](N)C[C@H](N)[C@H]3O[C@H]3O[C@H](CO)[C@@H](O)C[C@H]3N)O[C@@H]2CO)[C@H](N)[C@@H](O)[C@@H]1O[C@H]1O[C@H](CO)[C@@H](O)[C@H](O)[C@@H]1O [LIVIDOMYCIN],32 µg/mL,0.5 µg/mL,2 µg/mL,16 µg/mL,256 µg/mL,–,–,–,–,–,–,–
CCN[C@@H]1C[C@H](N)[C@@H](O[C@H]2OC(CN)=CC[C@H]2N)[C@H](O)[C@H]1O[C@H]1OC[C@](C)(O)[C@H](NC)[C@H]1O [NETILMICIN],> 256 µg/mL,≤ 0.06 µg/mL,0.13 µg/mL,> 256 µg/mL,> 256 µg/mL,–,–,–,–,–,–,–
NC[C@@H]1O[C@H](O[C@H]2[C@@H](O)[C@H](O[C@@H]3[C@@H](O)[C@H](N)C[C@H](N)[C@H]3O[C@H]3O[C@H](CO)[C@@H](O)[C@H](O)[C@H]3N)O[C@@H]2CO)[C@H](N)[C@@H](O)[C@@H]1O [PAROMOMYCIN],4 µg/mL,0.5 µg/mL,1 µg/mL,4 µg/mL,64 µg/mL,–,–,–,–,–,–,–
NC[C@H]1O[C@H](O[C@H]2[C@H](O[C@@H]3O[C@H](CO)[C@@H](O)[C@H]3O)[C@@H](O)[C@H](N)C[C@@H]2N)[C@H](N)[C@@H](O)[C@@H]1O [RIBOSTAMYCIN],> 256 µg/mL,0.25 µg/mL,0.5 µg/mL,> 256 µg/mL,> 256 µg/mL,–,–,inactive,Active,inactive,Active,–
CN[C@@H]1[C@@H](O)[C@@H](O[C@@H]2[C@@H](O)[C@H](O[C@H]3OC(CN)=CC[C@H]3N)[C@@H](N)C[C@H]2N)OC[C@]1(C)O [SISOMICIN],256 µg/mL,≤ 0.06 µg/mL,0.13 µg/mL,> 256 µg/mL,> 256 µg/mL,–,–,–,–,–,–,–
CN[C@@H]1[C@H](O)[C@H](NC)[C@H]2O[C@@]3(O)C(=O)C[C@@H](C)O[C@H]3O[C@@H]2[C@H]1O [SPECTINOMYCIN],16 µg/mL,16 µg/mL,16 µg/mL,> 256 µg/mL,> 256 µg/mL,–,–,–,–,–,–,–
CN[C@@H]1[C@H](O[C@H]2[C@H](O[C@H]3[C@H](O)[C@@H](O)[C@H](N=C(N)N)[C@@H](O)[C@@H]3N=C(N)N)O[C@@H](C)[C@]2(O)C=O)O[C@@H](CO)[C@H](O)[C@H]1O [STREPTOMYCIN],1 µg/mL,1 µg/mL,1 µg/mL,32 µg/mL,128 µg/mL,–,–,–,–,–,–,–
NC[C@H]1O[C@H](O[C@H]2[C@H](O)[C@@H](O[C@H]3O[C@H](CO)[C@@H](O)[C@H](N)[C@H]3O)[C@H](N)C[C@@H]2N)[C@H](N)C[C@@H]1O [TOBRAMYCIN],128 µg/mL,≤ 0.06 µg/mL,0.13 µg/mL,128 µg/mL,> 256 µg/mL,–,–,–,–,–,–,–
GENTAMICIN,16 µg/mL,< 0.06 µg/mL,0.13 µg/mL,128 µg/mL,> 256 µg/mL,–,–,inactive,Active,inactive,Active,Dose-dependent effect
